Screening data as filed in PubChem BioAssay.
Many of the other results were omitted from the sample, so hits are more common in it than they were.
HUVEC inhibit = human endothelial cell proliferation inhibition; 1.1% of 86,000 active; viability, % at 10 µM (by protocol); HUVEC proliferation, CellTiter-Glo luminescence, 72 h; hits give low values;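 active = viability at or below 30%; inactive = viability above 30%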
H69AR growth 86K = blocks growth of human H69AR lung tumor cells | H69AR lung tumor viability, ATP luminescence, 72 h; hits give low values | viability, % at 10 µM | 6% of 85,000 active | AID 598;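 active = viability at or below 40%; inactive = viability above 40%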;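 also: multidrug resistant small cell line overexpressing MRP-1 efflux transporter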
HCT116 bCat-KO = beta-catenin-lacking colon tumor cell growth suppression. HCT116 beta-catenin knockout viability, CellTiter-Glo, 60 h; hits give low values. viability, % at 10 µM. 1.5% of 140,000 active;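 active = viability at or under a set limit, the compound median less 4 SD, cut at about 6% in these data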
Lung fibro prol = blocks proliferation of human lung fibroblasts; LL 47 human lung fibroblast viability, ATP luminescence; hits give low values; viability, % at 10 µM; 1.1% of 85,000 active; AID 719;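 active = viability at or below 50% in the single dose screen; inactive = viability above 50%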;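 also: compound exposure lasted 72 h before the ATP readout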
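Test system: LL 47 human lung fibroblasts / Incubation: 72 h compound exposure at 37 °C after overnight plating / Technique: luminescent ATP detection, CellTiter-Glo / Compound dosing: 0.1% DMSO in all compound wells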
PTEN del growth = PTEN-deleted cell growth suppression | HCT116 PTEN-null viability, CellTiter-Glo, 60 h; hits give low values | 1.2% of 140,000 active | viability, % at 10 µM;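 active = viability at or below a set limit, 4 SD under the median of all tested compounds, cut at about 3.7% in these data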;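 also: PTEN knockout HCT116 line with beta catenin targeted HCT116 as companion control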
Each line names hits and unclear results; the compound was inactive in the other large screens.

O=c1cc(Nc2ccc3c(c2)OCCO3)[nH]c(=O)n1C1CCCCC1	H69AR growth 86K 18
COc1ccccc1NC(=O)CSC(N)=O	H69AR growth 86K 28
CCC(C(=O)O/N=C(\N)c1cccc(C)c1)c1ccccc1 (configuration not stated)	H69AR growth 86K 7.9
CCC(C)(C)C1CCc2c(sc(NC(=O)c3ccoc3C)c2C(N)=O)C1 (configuration not stated)	H69AR growth 86K 14
COC(=O)c1ccc(CC(=O)c2nc3ccccc3s2)cc1	none (no result: HUVEC inhibit, H69AR growth 86K, Lung fibro prol)
CC(O)CN=c1cc(-c2ccccc2)oc2ccc(Cl)cc12 (configuration not stated)	H69AR growth 86K 29, HCT116 bCat-KO 5.7
Cc1ccc(CNc2nc3ccccc3n3nnnc23)cc1	H69AR growth 86K 29.6
COc1ccc(Cl)cc1N(CC(=O)NC(C)(C)C)S(=O)(=O)c1ccc(C)c([N+](=O)[O-])c1	none (no result: HUVEC inhibit, H69AR growth 86K, Lung fibro prol)
Cc1ccc(N(Cc2ccc(C(=O)NC3CCCCC3)cc2)S(C)(=O)=O)cc1C	H69AR growth 86K 19
CC1=NN(C(=O)Cn2nc([N+](=O)[O-])c(Br)c2C)C(O)(C(F)(F)F)C1 (configuration not stated)	none (no result: HUVEC inhibit, H69AR growth 86K, Lung fibro prol)
O=C(NC1CCCCC1)C(c1cccnc1)N(CCc1ccccc1)C(=O)Cc1cccs1 (configuration not stated)	none (no result: HUVEC inhibit, H69AR growth 86K, Lung fibro prol)
CC1Cc2ccccc2N1Cc1nc2cc(C(F)(F)F)ccc2c(=O)[nH]1 (configuration not stated)	H69AR growth 86K 37
COc1ccc(-c2nnc3sc(-c4cccs4)nn23)cc1OC	none
N#Cc1nc(-c2ccc(OCc3ccccc3Cl)cc2)oc1NCCCn1ccnc1	HUVEC inhibit 2.6
CN1CCc2c(sc3ncn4nc(-c5ccccc5O)nc4c23)C1	HCT116 bCat-KO 0.8, PTEN del growth 0.7
CCOC(=O)c1[nH]c(C)c(C(=O)Nc2ccccc2C)c1C	H69AR growth 86K 26
COC(=O)c1ccccc1NC(=O)N1c2ccccc2Sc2ccccc21	none (no result: HUVEC inhibit, H69AR growth 86K, Lung fibro prol)
Nc1c(C(=O)OCC2CCCO2)c2nc3ccccc3nc2n1C1CCCC1 (configuration not stated)	H69AR growth 86K 15
CCC(=O)Nc1cc(-c2nn(C)c(=O)c3ccccc23)ccc1OC	none (no result: HUVEC inhibit, H69AR growth 86K, Lung fibro prol)
COc1ccc(CCNC(=O)/C(C#N)=C/c2cccc(OCc3ccccc3)c2)cc1OC	none (no result: HUVEC inhibit, H69AR growth 86K, Lung fibro prol)
COc1cc([N+](=O)[O-])ccc1NC(=O)CCCOc1cc(C)ccc1C	none (no result: HUVEC inhibit, H69AR growth 86K, Lung fibro prol)
CCN(CC)C(=S)Sc1c(-c2ccccc2)c2cc(Cl)ccc2[nH]c1=O	none
CCOC(=O)c1c(C)oc2c1c(C(c1cccnc1)N1CCOCC1)c(O)c1ccccc12 (configuration not stated)	none (no result: HUVEC inhibit, H69AR growth 86K, Lung fibro prol)
CSc1nc2c(c(-c3ccc(O)cc3)c1C#N)CCC2	H69AR growth 86K 26
CCOc1ccc(CSC(=N)N)cc1	none (no result: HUVEC inhibit, H69AR growth 86K, Lung fibro prol)
O=C(CCCCCn1c(=O)[nH]c2ccsc2c1=O)NCc1ccc2c(c1)OCO2	none (no result: HUVEC inhibit, H69AR growth 86K, Lung fibro prol)
Cc1cc(C)nc(NC2=NCCN2C(=O)Nc2ccc(Cl)c(Cl)c2)n1	H69AR growth 86K 22 (no result: HCT116 bCat-KO, PTEN del growth)
Brc1ccc2oc3c(N4CCOCC4)ncnc3c2c1	none
COc1cc2c(cc1NC(=O)C1CCCO1)oc1ccccc12 (configuration not stated)	H69AR growth 86K 35.0
COC(=O)c1c(NC(=O)CN2CCN(Cc3ccc4c(c3)OCO4)CC2)sc(C)c1C	H69AR growth 86K 1.9
CC1=CC(C)=Nc2ccc(C)cc2N1	H69AR growth 86K 18
O=C(CSc1ccccc1C(=O)NCc1ccccc1)NC1CCCCCCC1	none (no result: HUVEC inhibit, H69AR growth 86K, Lung fibro prol)
COc1ccc(-n2nnnc2SCC(=O)c2ccc(O)c(O)c2)cc1	H69AR growth 86K 26
Cc1cc(/C=N/n2cnnc2)c(C)n1-c1ccc(OCc2ccc(F)cc2)cc1	H69AR growth 86K 19
Cc1cc(C)c(S(=O)(=O)N(CC(=O)O)CC(=O)O)c(C)c1	none
COc1ccc(OC)c(S(=O)(=O)Nc2ccccc2C(F)(F)F)c1	none
CCOC(=O)c1c(C)c(C(=O)Nc2ccc(N(C)C)cc2)c(C)n1CC	H69AR growth 86K 19
Cc1ccc(C(=O)CCC(=O)Nc2cccc(C(F)(F)F)c2)cc1	none (no result: HUVEC inhibit, H69AR growth 86K, Lung fibro prol)
COc1ccc(OC)c(C(=O)/C=C/c2ccccc2C(F)(F)F)c1	HCT116 bCat-KO 4.2 (no result: HUVEC inhibit, H69AR growth 86K, Lung fibro prol)
COc1cccc(-n2sc3c(c2=S)-c2cc(OC)ccc2NC3(C)C)c1	none (no result: HUVEC inhibit, H69AR growth 86K, Lung fibro prol)
O=C(NCCN1CCOCC1)NC1(C(F)(F)F)Oc2ccccc2O1	H69AR growth 86K 18
CCN(CC)c1ccc(C(=O)N/N=C(\C)c2ccc(O)cc2)cc1	none (no result: HUVEC inhibit, H69AR growth 86K, Lung fibro prol)
Cn1cc(/C=N/n2cnc3scc(-c4ccccc4)c3c2=O)c2ccccc21	H69AR growth 86K 28
CC1=Nc2ccccc2/C1=C/c1sc(=N)n(-c2nccs2)c1O	H69AR growth 86K 2.9, HCT116 bCat-KO 3.9, PTEN del growth 2.3
CCOC1OC(=O)C(Cl)=C1Nc1ccccc1C (configuration not stated)	none (no result: HUVEC inhibit, H69AR growth 86K, Lung fibro prol)
CC(C)Cn1c(N)c(C(=O)NCC2CCCO2)c2nc3ccccc3nc21 (configuration not stated)	H69AR growth 86K 36
CC(=O)Nc1nnc(-c2ccc3c(c2)CCCC3)o1	none
COc1ccc(/C=C/C(=O)NC2CCCCCCC2)cc1S(=O)(=O)N1CCOCC1	none (no result: HUVEC inhibit, H69AR growth 86K, Lung fibro prol)
Cc1ccc(/C(N)=N/OC(=O)/C=C/c2ccccc2)cc1	none
CCN(CC)CCNC(=S)N1CCn2c(nc3ccccc32)C1	none (no result: HUVEC inhibit, H69AR growth 86K, Lung fibro prol)
O=C(/C=C/c1ccc(Cl)c(Cl)c1)NCc1ccco1	none (no result: HUVEC inhibit, H69AR growth 86K, Lung fibro prol)
Cc1cn(C(=O)c2ccccc2)c(=S)n1-c1ccc(Br)cc1	none
COCCCNC(=O)c1c(N)n(/N=C/c2cccnc2)c2nc3ccccc3nc12	none (no result: HUVEC inhibit, H69AR growth 86K, Lung fibro prol)
O=[N+]([O-])c1ccc(CSc2nnc(SCc3ccc(Cl)cc3)s2)cc1	none (no result: HUVEC inhibit, H69AR growth 86K, Lung fibro prol)
O=C(COc1ccccc1)Nc1cccc(-c2nc3cc4ccccc4cc3[nH]2)c1	HCT116 bCat-KO 1.7, PTEN del growth 1.1 (no result: HUVEC inhibit, H69AR growth 86K, Lung fibro prol)
Cc1cccc(C)c1NC(=O)C(=O)NCc1ccccn1	none (no result: HUVEC inhibit, H69AR growth 86K, Lung fibro prol)
Cc1ccccc1NC(=O)CSC1=C(C#N)C(c2ccsc2)CC(=O)N1 (configuration not stated)	H69AR growth 86K 17
C(=C\c1ccccc1)/CSc1nnc(-c2ccccn2)n1Cc1ccco1	H69AR growth 86K 19, Lung fibro prol 43
CCOC(=O)C1=C(O)/C(=C/c2cn(CC(=O)N3CCCC3)c3ccccc23)SC1=Nc1ccccc1	H69AR growth 86K 11
CN(C)c1ccc(C(=O)c2ccc(O)cc2O)cc1	none
CN(C)c1ccc(/C=C/c2ccc3ccccc3[n+]2C)cc1	HCT116 bCat-KO 2.1, PTEN del growth 2.0 (no result: HUVEC inhibit, H69AR growth 86K, Lung fibro prol)
CCc1c(C)nc2ncnn2c1N1CCC(C(=O)Nc2ccc(C)cc2)CC1	H69AR growth 86K 35
